# In publication PMC5814546 (Clinical Pharmacokinetics, 2017):
# Columns and labels:
# [1] = Phase I multiple ascending dose study of ALZ-801 capsule and tablet; assay type: in vivo, human; settings: plasma; for half-life: t ½
# [2] = Single-dose ALZ-801 immediate-release tablet PK and food effect study; assay type: in vivo, human; settings: human, plasma, oral
# [3] = Safety and tolerability, capsule and tablet multiple ascending dose study; assay type: in vivo, human
# Method in brief: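 Double-blind study; 12 per cohort randomized 3:1 to ALZ-801 or placebo. Cohort A fasted capsule: 171 mg once on day 1, twice daily days 2–7, then 256.5 mg days 8–14. Cohort D tablet 265 mg, ages 60–75, fed 30 min pre-dose: once day 1, twice daily days 2–6, once day 7. AEs recorded until follow-up call and coded by MedDRA v18.1.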
# [4] = Urine drug recovery, renal clearance and estimate of oral bioavailability; assay type: in vivo, human; settings: Cohort D, 24-h urine; for CL renal: both, human, urine and plasma, oral, 265 mg, CLr, mean ± SD
# Method in brief: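 Cohort D: 265 mg immediate-release tablet in the fed state (meal 30 min pre-dose), once on day 1, twice daily days 2–6, once on day 7. Urine was collected over 24 h on days 1 and 7 and assayed by LC-MS (LLOQ 30 ng/mL ALZ-801, 100 ng/mL tramiprosate). Renal clearance was calculated as Ae divided by plasma AUC24.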
# [5] = Drug substance properties; assay type: physicochemical
# [6] = Part 1: Cohort A, 171 and 256.5 mg capsule, fasted
# [7] = Part 1: Cohort B, 256.5 and 340 mg capsule, fasted
# [8] = Part 1: Cohort C, 256.5 and 340 mg capsule, fed
# [9] = Part 2: Cohort D, 265 mg tablet, fed
# [10] = Week 1, Cohort A 171 mg bid, capsule, fasted
# [11] = Week 1, Cohort B 256.5 mg bid, capsule, fasted
# [12] = Week 1, Cohort C 256.5 mg bid, capsule, fed
# [13] = Week 1, Cohort D 265 mg bid, tablet, fed
# [14] = Week 2, Cohort A 256.5 mg qd, capsule, fasted
# [15] = Week 2, Cohort B 340 mg qd, capsule, fasted
# [16] = Week 2, Cohort C 340 mg bid, capsule, fed
smiles,measurement,setting,value
"CC(C)[C@H](N)C(=O)NCCCS(=O)(=O)O [ALZ-801, 3-(L-valyl) amino-1-propanesulfonic acid]",Tmax,"[1]; both, human, oral, 256.5 mg, T max, ALZ-801 capsule 171 and 256.5 mg, day 1, fasted",0.5 h
same,Tmax,"[1]; both, human, oral, 256.5 mg, Tmax, Cohort C, capsule, fed, 256.5 mg QD, Day 1, median (range)",~1 h
same,half-life,"[1]; both, human, oral, 256.5 mg, ALZ-801 capsule 171 and 256.5 mg, day 1, fasted",~1 h
same,AUC,"[1]; both, human, oral, 265 mg, AUC12, plasma, Day 1, fed, ALZ-801 tablet 265 mg (Cohort D), mean ± SD",10300 ng·h/mL
same,AUC,"[1]; both, human, oral, 265 mg, AUC12, plasma, Day 7, fed, ALZ-801 tablet 265 mg twice daily (Cohort D), mean ± SD",11200 ng·h/mL
same,AUC,"[1]; both, human, oral, 265 mg, AUC24, plasma, Day 1, fed, ALZ-801 tablet 265 mg (Cohort D), mean ± SD",10300 ng·h/mL
same,AUC,"[1]; both, human, oral, 265 mg, AUC24, plasma, Day 7, fed, ALZ-801 tablet 265 mg twice daily (Cohort D), mean ± SD",11200 ng·h/mL
same,Cmax,"[1]; both, human, oral, 265 mg, C max, Day 1, fed, ALZ-801 tablet 265 mg (Cohort D), mean ± SD",4960 ± 2650 ng/mL
same,Tmax,"[1]; both, human, oral, 265 mg, T max, Day 1, fed, ALZ-801 tablet 265 mg (Cohort D), mean ± SD",2.45 ± 0.848 h
same,Tmax,"[1]; both, human, oral, 265 mg, T max, Day 7, fed, ALZ-801 tablet 265 mg twice daily (Cohort D), mean ± SD",2.11 ± 0.553 h
same,half-life,"[1]; both, human, oral, 265 mg, Day 1, fed, ALZ-801 tablet 265 mg (Cohort D), mean ± SD",1.05 ± 0.16 h
same,half-life,"[1]; both, human, oral, 265 mg, Day 7, fed, ALZ-801 tablet 265 mg twice daily (Cohort D), mean ± SD",1.11 ± 0.263 h
same,Tmax,"[1]; both, human, oral, 340 mg, T max, day 14, dosing in the fasted state",~0.5 h
same,half-life,"[1]; both, human, oral, irrespective of dosing regimen and day",~1 h
same,lower C max in fed than fasted state,"[1]; 256.5 mg ALZ-801 capsules, day 1",25%
same,lower C max for 265 mg tablet than 256.5 mg capsule,"[1]; fed state, day 1",22%
same,lower C max in fed than fasted state,"[1]; repeated 256.5 mg ALZ-801 capsules, day 7",30%
same,half-life,[2],< 1 h
same,Tmax,[2]; 171 mg,1 h
same,Tmax,[2]; 205 mg,0.5 h
same,incidence of TEAEs,"[3]; 265 mg twice daily, fed state",equivalent to placebo
same,total number of TEAEs,[3]; ALZ-801 dosing in the fasting state,65
same,No. of deaths (all causes),[3]; [6],0
same,No. of deaths resulting from AEs,[3]; [6],0
same,Subjects affected by SAE/exposed,[3]; [6],0/9
same,No. of deaths (all causes),[3]; [7],0
same,No. of deaths resulting from AEs,[3]; [7],0
same,Subjects affected by SAE/exposed,[3]; [7],0/9
same,No. of deaths (all causes),[3]; [8],0
same,No. of deaths resulting from AEs,[3]; [8],0
same,Subjects affected by SAE/exposed,[3]; [8],0/9
same,No. of deaths (all causes),[3]; [9],0
same,No. of deaths resulting from AEs,[3]; [9],0
same,Subjects affected by SAE/exposed,[3]; [9],0/9
same,TEAEs: Nausea,[3]; [10],3 (33.3) cases (%)
same,TEAEs: Vomiting,[3]; [10],0 cases (%)
same,TEAEs: Nausea,[3]; [11],4 (44.4) cases (%)
same,TEAEs: Vomiting,[3]; [11],2 (22.2) cases (%)
same,TEAEs: Nausea,[3]; [12],5 (55.6) cases (%)
same,TEAEs: Vomiting,[3]; [12],2 (22.2) cases (%)
same,TEAEs: Nausea,[3]; [13],3 (33.3) cases (%)
same,TEAEs: Vomiting,[3]; [13],1 (11.1) cases (%)
same,TEAEs: Nausea,[3]; [14],3 (33.3) cases (%)
same,TEAEs: Vomiting,[3]; [14],0 cases (%)
same,TEAEs: Nausea,[3]; [15],0 cases (%)
same,TEAEs: Vomiting,[3]; [15],2 (22.2) cases (%)
same,TEAEs: Nausea,[3]; [16],0 cases (%)
same,TEAEs: Vomiting,[3]; [16],0 cases (%)
same,tolerability,[3]; doses of up to 340 mg twice daily,well tolerated
same,Mean Ae,"[4]; Day 1, ALZ-801 tablet 265 mg",22.5 mg
same,Mean Ae,"[4]; Day 7, ALZ-801 tablet 265 mg",24.1 mg
same,CL renal,"[4]; Day 1, ALZ-801 tablet 265 mg",36.4 ± 10.7 mL/min
same,CL renal,"[4]; Day 7, ALZ-801 tablet 265 mg",35.9 ± 19.9 mL/min
same,pKa,[5],7.69
same,solubility,[5]; water,> 200 mg/mL
